Columns and labels:
[1] = biological target: T1, Adrenergic receptor alpha-2 (Rattus norvegicus, UniProt P22086+P19328+P22909); test: (§1) In vitro antagonistic activity against alpha-2 adrenergic receptor in isolated electrically stimulated rat vas deferens (clonidine-induced decrease in twitch height); format: functional, tissue-based
T1 sequence (P22086 whole entry): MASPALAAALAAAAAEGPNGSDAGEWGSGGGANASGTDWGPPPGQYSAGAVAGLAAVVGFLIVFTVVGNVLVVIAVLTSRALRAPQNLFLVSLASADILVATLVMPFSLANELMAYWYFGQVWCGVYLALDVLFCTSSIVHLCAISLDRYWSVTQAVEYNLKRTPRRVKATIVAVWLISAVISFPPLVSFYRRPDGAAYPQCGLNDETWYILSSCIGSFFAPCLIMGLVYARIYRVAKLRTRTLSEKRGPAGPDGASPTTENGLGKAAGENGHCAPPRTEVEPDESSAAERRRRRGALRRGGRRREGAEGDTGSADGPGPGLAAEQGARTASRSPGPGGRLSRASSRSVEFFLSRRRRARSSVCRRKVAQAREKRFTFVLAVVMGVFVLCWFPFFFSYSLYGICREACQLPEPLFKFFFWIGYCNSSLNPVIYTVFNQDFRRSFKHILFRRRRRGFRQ
T1 sequence (P19328 whole entry): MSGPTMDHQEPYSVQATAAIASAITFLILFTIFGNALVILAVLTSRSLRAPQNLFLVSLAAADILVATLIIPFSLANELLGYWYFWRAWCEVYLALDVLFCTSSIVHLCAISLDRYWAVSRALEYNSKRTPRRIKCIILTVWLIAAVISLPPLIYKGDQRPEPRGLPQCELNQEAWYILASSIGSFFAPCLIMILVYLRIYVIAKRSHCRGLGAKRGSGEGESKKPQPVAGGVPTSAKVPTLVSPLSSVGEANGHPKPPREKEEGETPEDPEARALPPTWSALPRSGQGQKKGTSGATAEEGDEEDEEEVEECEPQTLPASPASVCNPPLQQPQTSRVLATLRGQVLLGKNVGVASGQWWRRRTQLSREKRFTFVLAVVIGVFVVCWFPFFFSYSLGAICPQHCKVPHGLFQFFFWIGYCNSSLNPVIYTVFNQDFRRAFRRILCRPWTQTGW
T1 sequence (P22909 whole entry): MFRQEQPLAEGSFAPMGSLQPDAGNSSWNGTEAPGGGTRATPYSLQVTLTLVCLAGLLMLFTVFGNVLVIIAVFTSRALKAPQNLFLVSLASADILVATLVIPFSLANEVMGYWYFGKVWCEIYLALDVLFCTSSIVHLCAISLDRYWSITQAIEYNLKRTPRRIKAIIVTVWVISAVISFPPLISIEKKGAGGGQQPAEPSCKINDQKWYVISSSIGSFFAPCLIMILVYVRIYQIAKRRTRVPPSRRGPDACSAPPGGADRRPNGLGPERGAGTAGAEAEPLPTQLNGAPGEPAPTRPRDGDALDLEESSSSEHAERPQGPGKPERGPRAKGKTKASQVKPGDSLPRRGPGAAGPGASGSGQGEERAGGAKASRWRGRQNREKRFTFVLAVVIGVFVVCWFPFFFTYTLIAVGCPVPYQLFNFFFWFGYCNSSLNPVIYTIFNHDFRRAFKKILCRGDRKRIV

[2] = biological target: T1, Adrenergic receptor alpha-2; test: as §1; format: functional, tissue-based; remark: listed apart in the source
Rattus norvegicus = test: Minimum effective dose required for inhibition of serotonin uptake was determined by PCA method in rat by peroral administration; format: functional; details: po, read-out: MED
Summary of the method: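 Fasted male Sprague–Dawley rats (160–200 g) given test compound orally in water (10 mL/kg) 15 min before p-chloroamphetamine 3 mg/kg ip. Forebrain taken 3 h later, extracted in acidified butanol then heptane/0.1 N HCl. Serotonin in aqueous phase measured fluorometrically after o-phthalaldehyde condensation (excitation 360 nm). Minimum effective dose reported.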

[3] = biological target: T1, Adrenergic receptor alpha-2; test: (§2) Ability to displace [3H]clonidine from alpha-2 adrenergic receptor in rat brain homogenates in vitro; format: tissue-based
Summary of the method: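 Rat cerebral cortex homogenized in 50 mM Tris pH 7.7, washed twice by centrifugation at 48000g, resuspended in 50 volumes. Membranes incubated with 0.4 nM [3H]clonidine plus varied test concentrations, 30 min at 25 °C. Nonspecific binding defined with 1 μM unlabeled clonidine. GF/B filtration, scintillation counting. Run in triplicate; logit plot IC50 converted to apparent Ki (Cheng–Prusoff).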

[4] = selectivity ratio (Alpha-1[Methoxiamine]/Alpha2[clonidine]
Summary of the method: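 Ratio derived from Schild pA2 values in rat vas deferens: α1 antagonism against methoxamine contractions (24 °C Krebs, three antagonist concentrations) versus α2 antagonism against clonidine inhibition of field-stimulated twitch (33–34 °C, 80 V, 1 ms, 0.15 Hz).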

[5] = biological target: T1, Adrenergic receptor alpha-2; test: as §2; format: tissue-based; remark: listed apart in the source
[6] = selectivity ratio (Alpha-1[3H]-prazosin/Alpha2[3H]-clonidine)

pA2 [1] | pA2 [2] | Ki [3] [µM] | Selectivity ratio [4] | Ki [5] [µM] | Selectivity ratio [6] | Ratio [4] | Ratio [6] | Compound | minimal effective dose (Rattus norvegicus) [mg/kg]
7.19 | 7.19 | 0.012 | 1.3 | 0.012 | 12.3 | – | – | CC1=C(CC2=NCCN2)CCc2ccccc21.Cl | 30
7.76 | 7.76 | 0.023 | – | 0.023 | – | 7.8 | 3.4 | C1=C(CC2=NCCN2)CCc2ccccc21.Cl [NAPAMEZOLE HYDROCHLORIDE] | 30

Reference: ChEMBL document CHEMBL1123816, “Synthesis and antidepressant properties of novel 2-substituted 4,5-dihydro-1H-imidazole derivatives” (J Med Chem, 1987)
